ChEMBL document CHEMBL1135457 (J Med Chem, 2002)

How the values were obtained:
[1] = biological target: T1, Progesterone receptor (Homo sapiens) (UniProt P06401)
T1 sequence (whole entry): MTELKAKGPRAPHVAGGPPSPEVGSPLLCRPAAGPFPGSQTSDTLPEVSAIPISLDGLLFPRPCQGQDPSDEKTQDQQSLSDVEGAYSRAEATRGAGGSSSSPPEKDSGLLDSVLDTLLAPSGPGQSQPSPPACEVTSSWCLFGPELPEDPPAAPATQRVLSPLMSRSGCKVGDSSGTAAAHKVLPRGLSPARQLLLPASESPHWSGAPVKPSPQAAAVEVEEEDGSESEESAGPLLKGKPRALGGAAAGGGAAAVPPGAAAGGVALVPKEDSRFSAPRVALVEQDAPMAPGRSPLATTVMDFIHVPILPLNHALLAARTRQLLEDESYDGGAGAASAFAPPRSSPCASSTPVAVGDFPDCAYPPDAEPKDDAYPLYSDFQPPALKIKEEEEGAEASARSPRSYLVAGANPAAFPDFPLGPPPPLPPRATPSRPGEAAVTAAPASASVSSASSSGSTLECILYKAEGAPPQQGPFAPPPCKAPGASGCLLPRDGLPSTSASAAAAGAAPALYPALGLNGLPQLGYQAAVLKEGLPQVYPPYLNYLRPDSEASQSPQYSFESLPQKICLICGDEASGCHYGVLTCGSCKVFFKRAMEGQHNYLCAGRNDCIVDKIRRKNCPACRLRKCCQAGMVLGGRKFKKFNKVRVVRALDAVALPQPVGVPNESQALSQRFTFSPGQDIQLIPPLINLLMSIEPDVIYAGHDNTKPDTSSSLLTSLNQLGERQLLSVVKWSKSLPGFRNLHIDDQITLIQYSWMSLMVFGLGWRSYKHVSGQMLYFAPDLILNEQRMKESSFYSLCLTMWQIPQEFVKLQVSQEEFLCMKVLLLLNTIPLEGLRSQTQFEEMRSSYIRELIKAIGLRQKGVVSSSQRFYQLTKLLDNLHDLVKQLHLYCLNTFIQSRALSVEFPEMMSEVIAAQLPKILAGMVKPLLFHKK

Androgen receptor = biological target: T2, Androgen receptor (Homo sapiens, UniProt P10275); test: Displacement of [3H]DHT from human Androgen receptor
T2 sequence (P10275 whole entry): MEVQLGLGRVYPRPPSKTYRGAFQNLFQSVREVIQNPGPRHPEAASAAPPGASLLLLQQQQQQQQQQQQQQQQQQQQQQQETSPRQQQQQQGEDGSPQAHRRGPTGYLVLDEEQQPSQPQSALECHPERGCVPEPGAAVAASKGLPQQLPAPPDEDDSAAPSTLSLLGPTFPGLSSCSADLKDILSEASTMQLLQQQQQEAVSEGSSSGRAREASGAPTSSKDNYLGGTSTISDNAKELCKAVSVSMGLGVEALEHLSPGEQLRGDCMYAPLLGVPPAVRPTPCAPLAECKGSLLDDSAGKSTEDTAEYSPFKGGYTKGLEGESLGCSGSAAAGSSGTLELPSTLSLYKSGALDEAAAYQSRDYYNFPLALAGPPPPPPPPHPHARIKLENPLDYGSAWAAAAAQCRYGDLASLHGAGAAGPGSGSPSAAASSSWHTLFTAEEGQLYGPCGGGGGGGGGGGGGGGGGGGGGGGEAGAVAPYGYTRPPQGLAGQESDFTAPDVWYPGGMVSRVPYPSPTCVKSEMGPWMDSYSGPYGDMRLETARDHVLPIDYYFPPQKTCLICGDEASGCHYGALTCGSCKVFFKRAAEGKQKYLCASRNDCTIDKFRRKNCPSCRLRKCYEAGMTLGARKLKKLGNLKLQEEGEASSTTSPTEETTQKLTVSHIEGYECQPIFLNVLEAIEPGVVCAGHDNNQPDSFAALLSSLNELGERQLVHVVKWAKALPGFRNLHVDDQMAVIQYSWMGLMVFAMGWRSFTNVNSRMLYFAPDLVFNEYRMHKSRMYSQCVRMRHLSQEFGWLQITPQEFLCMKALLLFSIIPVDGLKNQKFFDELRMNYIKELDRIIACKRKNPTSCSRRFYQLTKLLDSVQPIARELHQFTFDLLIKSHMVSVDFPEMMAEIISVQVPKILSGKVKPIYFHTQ
How it was run: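 Whole-cell extract of Sf9 cells infected with baculovirus expressing human AR (MOI 2, harvested 48 h), sonicated in pH 7.2 HEPES/molybdate/glycerol buffer. Extract bound to hydroxylapatite with 1 nM [3H]DHT and compound (0.01 nM–30 μM) in triplicate, 1 h, 4 °C. Nonspecific binding from 10 μM unlabeled DHT. Filtration, scintillation counting, sigmoidal IC50, Cheng–Prusoff Ki (Kd 0.4 nM).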

[2] = biological target: T1, Progesterone receptor (Homo sapiens); test: Displacement of 10 nM [3H]dexamethasone from human Progesterone receptor, percent inhibition at 10 uM
[3] = biological target: T1, Progesterone receptor (Homo sapiens); remark: listed apart in the source
[4] = biological target: T3, Mineralocorticoid receptor (Homo sapiens) (UniProt P08235); details: 1 uM
T3 sequence (whole entry): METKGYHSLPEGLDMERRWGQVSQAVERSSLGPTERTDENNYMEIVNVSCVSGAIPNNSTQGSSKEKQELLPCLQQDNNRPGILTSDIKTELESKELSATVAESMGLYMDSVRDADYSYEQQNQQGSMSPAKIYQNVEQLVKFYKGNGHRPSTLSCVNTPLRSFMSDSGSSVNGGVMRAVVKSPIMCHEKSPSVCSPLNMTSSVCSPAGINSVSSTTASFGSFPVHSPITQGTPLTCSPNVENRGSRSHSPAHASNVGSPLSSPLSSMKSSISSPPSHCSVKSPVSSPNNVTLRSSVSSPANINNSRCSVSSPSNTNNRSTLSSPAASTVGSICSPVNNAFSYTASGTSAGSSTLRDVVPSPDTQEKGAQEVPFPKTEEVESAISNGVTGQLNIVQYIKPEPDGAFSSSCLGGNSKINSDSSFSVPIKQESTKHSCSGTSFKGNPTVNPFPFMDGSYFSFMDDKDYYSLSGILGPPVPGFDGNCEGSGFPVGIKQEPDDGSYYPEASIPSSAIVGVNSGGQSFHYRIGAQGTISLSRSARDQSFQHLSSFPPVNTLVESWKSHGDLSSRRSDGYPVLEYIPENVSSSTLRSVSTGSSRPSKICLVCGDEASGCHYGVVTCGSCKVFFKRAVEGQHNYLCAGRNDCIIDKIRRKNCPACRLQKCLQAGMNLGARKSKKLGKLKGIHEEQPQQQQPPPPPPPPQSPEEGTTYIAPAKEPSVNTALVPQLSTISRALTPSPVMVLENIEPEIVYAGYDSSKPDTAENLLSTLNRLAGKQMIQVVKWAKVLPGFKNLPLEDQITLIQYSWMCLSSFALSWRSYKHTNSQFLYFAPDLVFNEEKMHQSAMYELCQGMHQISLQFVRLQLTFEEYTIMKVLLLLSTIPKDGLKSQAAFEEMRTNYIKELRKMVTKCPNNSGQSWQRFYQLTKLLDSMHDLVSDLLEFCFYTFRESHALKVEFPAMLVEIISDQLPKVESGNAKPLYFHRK

## Oc1ccc2c(c1)CC[C@@H]1C[C@@](O)(C#CCl)CC[C@@]21Cc1ccccc1
[1]
  Kif: > 1000 nM

## CC#C[C@@]1(O)CC[C@@]2(Cc3ccccc3)c3ccc(O)cc3CC[C@@H]2C1
Androgen receptor
  Ki: 650 nM

## CC#C[C@]1(O)CCC2C3CCC4=CC(=O)CC[C@]4(Cc4ccc(C)cc4)C3=CC[C@@]21C (stereo not given in full)
[2]
  inhibition: 30%
[3]
  Kif: > 1000 nM
[4]
  inhibition: 0%
